The target in assay [1] is T1, Kif15-N700 (Homo sapiens, UniProt Q9NS87).
T1 sequence (Q9NS87 1-700 limits assumed): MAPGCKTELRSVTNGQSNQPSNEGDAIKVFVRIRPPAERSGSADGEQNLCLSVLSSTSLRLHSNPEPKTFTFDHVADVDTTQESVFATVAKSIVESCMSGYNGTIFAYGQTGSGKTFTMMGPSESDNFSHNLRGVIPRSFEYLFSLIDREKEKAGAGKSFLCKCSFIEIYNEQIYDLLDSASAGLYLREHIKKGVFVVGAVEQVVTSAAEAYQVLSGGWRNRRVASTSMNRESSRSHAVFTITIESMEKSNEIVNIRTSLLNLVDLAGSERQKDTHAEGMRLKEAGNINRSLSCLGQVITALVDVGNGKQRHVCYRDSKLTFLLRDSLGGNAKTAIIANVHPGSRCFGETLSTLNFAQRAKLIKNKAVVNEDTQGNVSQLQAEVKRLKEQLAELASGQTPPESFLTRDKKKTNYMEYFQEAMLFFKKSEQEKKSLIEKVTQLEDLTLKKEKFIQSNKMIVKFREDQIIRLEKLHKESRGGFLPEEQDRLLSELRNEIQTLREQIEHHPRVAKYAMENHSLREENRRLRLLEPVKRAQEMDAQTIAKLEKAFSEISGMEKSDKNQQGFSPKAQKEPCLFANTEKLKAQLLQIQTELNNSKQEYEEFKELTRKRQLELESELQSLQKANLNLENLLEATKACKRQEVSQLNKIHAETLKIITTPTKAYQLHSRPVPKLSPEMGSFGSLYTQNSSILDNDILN
Kind of assay: MT gliding assay with Kif15-N700. In kind it is biochemical. The following applies: for Kif15 MT gliding inhibition (SAR, in words): 750 nM; for effect on Kif15-driven MT gliding at a single concentration: GW108X 10 μM for 1 minute, Kif15-IN-1 1.72 μM; for reversibility of Kif15 inhibition in MT gliding assay: wash out experiment. In outline:
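Motility assay in which Kif15-N700 glides fluorescent MTs, scored by gliding velocity. The SAR screen used 750 nM test compound in triplicate (some in duplicate), with n ≥ 30 measurements per replicate. Concentration-response series ran 10 to 0.2 μM (12 concentrations) or 30 to 0.1 μM (5 concentrations). For reversibility, gliding was started in DMSO, then 10 μM compound was added for 1 minute, followed by a double wash-out.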

Another assay deals with T2, Kif15 (Homo sapiens, UniProt Q9NS87).
T2 sequence (Q9NS87 1-1388): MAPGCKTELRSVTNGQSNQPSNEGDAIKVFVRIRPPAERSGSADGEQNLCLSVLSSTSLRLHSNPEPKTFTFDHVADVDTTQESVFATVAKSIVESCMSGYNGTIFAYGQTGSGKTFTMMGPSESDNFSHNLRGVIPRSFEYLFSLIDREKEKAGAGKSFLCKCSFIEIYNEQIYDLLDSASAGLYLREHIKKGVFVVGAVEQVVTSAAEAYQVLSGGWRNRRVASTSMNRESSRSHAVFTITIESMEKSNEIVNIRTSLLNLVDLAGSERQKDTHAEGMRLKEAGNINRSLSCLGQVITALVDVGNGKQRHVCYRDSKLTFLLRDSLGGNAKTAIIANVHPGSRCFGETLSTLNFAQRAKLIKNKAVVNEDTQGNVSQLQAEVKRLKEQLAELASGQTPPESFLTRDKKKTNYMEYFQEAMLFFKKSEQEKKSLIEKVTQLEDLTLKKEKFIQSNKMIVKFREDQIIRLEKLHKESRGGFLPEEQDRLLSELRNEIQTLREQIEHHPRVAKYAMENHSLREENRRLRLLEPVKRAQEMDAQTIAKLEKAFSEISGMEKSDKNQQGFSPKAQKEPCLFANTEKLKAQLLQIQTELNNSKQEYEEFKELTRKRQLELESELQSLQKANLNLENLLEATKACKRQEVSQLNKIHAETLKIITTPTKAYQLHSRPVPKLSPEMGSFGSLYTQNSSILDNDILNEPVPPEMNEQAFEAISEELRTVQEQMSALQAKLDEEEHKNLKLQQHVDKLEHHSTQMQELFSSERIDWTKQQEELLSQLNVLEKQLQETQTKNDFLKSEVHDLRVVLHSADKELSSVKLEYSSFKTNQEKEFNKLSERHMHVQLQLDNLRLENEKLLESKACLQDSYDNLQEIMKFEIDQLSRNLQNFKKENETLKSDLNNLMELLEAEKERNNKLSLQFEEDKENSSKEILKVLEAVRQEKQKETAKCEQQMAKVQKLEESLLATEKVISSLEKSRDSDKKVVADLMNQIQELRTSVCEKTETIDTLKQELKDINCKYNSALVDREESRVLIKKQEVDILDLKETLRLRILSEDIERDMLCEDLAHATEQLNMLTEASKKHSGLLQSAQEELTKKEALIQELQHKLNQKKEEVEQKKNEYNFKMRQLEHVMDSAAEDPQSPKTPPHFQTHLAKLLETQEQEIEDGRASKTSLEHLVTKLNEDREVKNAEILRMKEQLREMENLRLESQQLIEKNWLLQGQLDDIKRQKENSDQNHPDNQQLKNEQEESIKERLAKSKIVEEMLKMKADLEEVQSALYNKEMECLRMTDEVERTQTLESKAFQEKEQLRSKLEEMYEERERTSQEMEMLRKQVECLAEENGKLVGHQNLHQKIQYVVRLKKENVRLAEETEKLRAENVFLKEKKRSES
Kind of assay: Kif15 localization and protein level in RPE-1 cells. The class given is cell-based. The following applies: 25 μM. In outline:
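TP53−/− RPE-1 cells were exposed to the test compound at 25 μM or to DMSO for 24 h, then immunostained for Kif15, tubulin and DNA. Imaging used max-intensity z-projections or single optical sections. Spindle-bound Kif15 was quantified on metaphase MTs as the ratio of Kif15 to tubulin fluorescence intensity. 25–30 cells were analysed, pooled from triplicate experiments.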

Assay [2] has as its target T1, Kif15-N700. Kind of assay: MT-stimulated ATPase activity of Kif15-N700 at varying ATP or MT concentrations. In kind it is biochemical. Conditions: for mode of inhibition with respect to ATP: Lineweaver-Burk analysis.
Another assay has as its system KIRC-1 cells. The assay is described as follows: Spindle monopolarity in K5I-resistant KIRC-1 cells. In kind it is cell-based.
A further assay relates to TP53−/− RPE-1 cells. The assay is described as follows: Spindle morphology. Conditions: 25 μM. The class given is cell-based. In outline:
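TP53−/− RPE-1 cells were exposed to 25 μM test compound or DMSO for 24 h and stained for tubulin, Kif15 and DNA. Pre-anaphase microtubule arrays were scored for bipolarity, in triplicate with at least 100 cells per replicate; spindle lengths were compared with DMSO-treated cells.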

The test system of a further assay is RPE-1 cells. Conditions: cited from earlier work.
The mark [3] stands for this setting: ATP varied, high MT concentration.

Regarding `O=C1Nc2ccc(C(=O)c3ccco3)cc2/C1=C/c1cc(F)c(O)c(Br)c1` [Compound 6], the “Kif15 MT gliding inhibition (SAR, in words)” value (from here on “Kif15 MT gliding inhibition”) at Kif15-N700 [1] is reported as “intermediary inhibition”.
Regarding `O=C1Nc2ccc(C(=O)c3ccco3)cc2/C1=C/c1cc(I)c(O)c(I)c1` [Compound 5], the “Kif15 MT gliding inhibition” value on Kif15-N700 [1] was “not as well tolerated”.
On to `CCOC(=O)c1sc(NC(=O)[C@H](C(C)C)n2c(=O)[nH]c3ccccc3c2=O)nc1C` [Kif15-IN-1, reference compound], for which, at Kif15, the “effect on spindle-bound levels of Kif15” value was “did not reduce”. Further, on Kif15-N700 [1], the “effect on Kif15-driven MT gliding at a single concentration” value is on record as “abolishes Kif15-driven MT gliding” and the “reversibility of Kif15 inhibition in MT gliding assay” value is given as “reversible”. On Kif15-N700 [2] (setting [3]), the “change in KM^ATP” value is “increase”. Moreover, the “mode of inhibition with respect to ATP” value at Kif15-N700 [2] was “competes with ATP binding”.
As to `Cc1cc(/C=C2\C(=O)Nc3ccc(C(=O)c4ccco4)cc32)cc(C)c1O` [Compound 9], the “Kif15 MT gliding inhibition” value on Kif15-N700 [1] is on record as “reduced in activity”.
On the same count and under the same terms, the entry for `COc1c(Br)cc(/C=C2\C(=O)Nc3ccc(C(=O)c4ccco4)cc32)cc1Br` [Compound 10] is “abolished activity”; for `O=C1Nc2ccc(C(=O)c3ccco3)cc2/C1=C/c1cc(Br)cc(Br)c1` [Compound 8] it is “abolished activity”.
With `O=C1Nc2ccc(C(=O)c3ccco3)cc2/C1=C/c1cc(Cl)c(O)c(Cl)c1` [GW108X], the “dose dependence of block of spindle assembly” value with KIRC-1 cells is on record as “dose-dependent”. Further, the “spindle length (effect in words)” value in the assay on TP53−/− RPE-1 cells was “unaffected”. Also, on Kif15-N700 [1], the “effect on Kif15-driven MT gliding at a single concentration” value was “eliminate MT gliding” and the “reversibility of Kif15 inhibition in MT gliding assay” value is given as “reversible”. At Kif15-N700 [2] (setting [3]), the “change in KM^ATP” value was “no change” and the “change in Vmax” value was “decrease”. Moreover, at Kif15-N700 [2], the “mode of inhibition with respect to ATP” value is given as “not competing with ATP binding”. In addition, the “change in KM^MT” value at Kif15-N700 [2] (MT varied, saturating ATP) is listed as “increase”.
For the molecule `O=C1Nc2ccc(C(=O)c3ccco3)cc2/C1=C/c1cc(Cl)c(O)c(Br)c1` [Compound 7], on Kif15-N700 [1], the “Kif15 MT gliding inhibition” value is “intermediary inhibition”.
For BRD9876, in the assay on RPE-1 cells, the “effect on spindle integrity” value is listed as “does not cause spindle collapse”.

(Values after publication PMC6681659 (Bioorganic & medicinal chemistry letters, 2018).)
